{"data": "Assay results pooled from the literature", "target": "Serine/threonine-protein kinase RIO3 (RIOK3, Homo sapiens, UniProt O14730)", "Sequence (O14730 1-519, as in one of the studies)": "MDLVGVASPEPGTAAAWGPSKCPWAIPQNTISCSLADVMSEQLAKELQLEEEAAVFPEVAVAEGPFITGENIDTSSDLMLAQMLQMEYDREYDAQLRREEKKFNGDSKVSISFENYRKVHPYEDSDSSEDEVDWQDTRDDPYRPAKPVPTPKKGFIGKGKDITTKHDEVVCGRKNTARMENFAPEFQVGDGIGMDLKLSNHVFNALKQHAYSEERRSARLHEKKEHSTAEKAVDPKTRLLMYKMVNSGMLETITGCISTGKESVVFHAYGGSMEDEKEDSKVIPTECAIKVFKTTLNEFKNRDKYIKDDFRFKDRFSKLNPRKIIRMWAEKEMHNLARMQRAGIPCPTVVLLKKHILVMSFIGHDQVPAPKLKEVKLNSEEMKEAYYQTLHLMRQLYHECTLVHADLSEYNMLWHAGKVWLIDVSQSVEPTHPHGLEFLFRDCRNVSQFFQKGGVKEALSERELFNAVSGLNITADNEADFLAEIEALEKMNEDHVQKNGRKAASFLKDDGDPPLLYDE", "note": "Compare with care: the assays were run in different laboratories."}
{"Structure (SMILES)": "CC1CCCN1c1nccc(-c2cnn3ncccc23)n1 (stereo not shown)", "effect on": "binding", "concentration": "1 µM", "remaining binding [%]": 100}
{"Structure (SMILES)": "O=C(NCCCN1CCOCC1)c1ccc(Nc2ncc(Cl)c(-c3ccc(Cl)s3)n2)cc1", "effect on": "binding", "method": "competition with immobilised ligand", "concentration": "1 µM", "remaining binding [%]": 0.4}
{"Structure (SMILES)": "COc1ccc2c(O[C@@H]3C[C@H]4C(=O)N[C@]5(C(=O)O)CC5/C=C\\CCCCC[C@H](NC(=O)OC5CCCC5)C(=O)N4C3)cc(-c3csc(NC(=O)C(C)C)n3)nc2c1C (stereo partly shown)", "effect on": "cell-free assay", "method": "competition with immobilised ligand", "concentration": "1 µM", "remaining binding [%]": 100}
{"Structure (SMILES)": "CN(c1nccc(-c2cnn3ncccc23)n1)C1CC1", "effect on": "binding", "concentration": "1 µM", "remaining binding [%]": 100}
{"Structure (SMILES)": "O=C(NCCCN1CCOCC1)c1ccc(Nc2nccc(-c3cc4ccccc4s3)n2)cc1", "effect on": "binding", "method": "competition with immobilised ligand", "concentration": "1 µM", "remaining binding [%]": 1.7}
{"Structure (SMILES)": "CCN1CCN(Cc2ccc(C(=O)Nc3ccc(C)c(Oc4ccc5c(c4)CC(=O)N5)c3)cc2C(F)(F)F)CC1", "effect on": "binding", "method": "competition with immobilised ligand", "concentration": "1 µM", "remaining binding [%]": 100}
{"Structure (SMILES)": "C[C@@H](c1ccc(-n2cnc3c(N)ncnc32)cc1)N1CCc2nn(C)c(Cc3ccccc3)c2C1=O", "effect on": "binding", "method": "competition with immobilised ligand", "concentration": "0.1 µM", "remaining binding [%]": 76}
{"Structure (SMILES)": "N[C@@H]1CCN(c2nccc(-c3cnn4ncccc34)n2)C1", "effect on": "binding", "concentration": "1 µM", "remaining binding [%]": 100}
{"Structure (SMILES)": "C=CC(=O)N1CCC(C(=O)NCC(=O)N2CCN(c3nc(-c4cnc(N)nc4C(F)F)nc(N4CCOCC4)n3)CC2)CC1", "effect on": "binding", "method": "competition with immobilised ligand", "concentration": "1 µM", "remaining binding [%]": 100}
{"Structure (SMILES)": "CCCOc1ccc([C@H]2[C@H](C(=O)O)[C@@H](c3ccc4c(c3)OCO4)CN2CC(=O)Nc2c(CC)cccc2CC)cc1", "effect on": "cell-free assay", "method": "competition with immobilised ligand", "concentration": "1 µM", "remaining binding [%]": 100}
{"Structure (SMILES)": "CN(CCCC(F)(F)F)c1nccc(-c2cnn3ncccc23)n1", "effect on": "binding", "concentration": "1 µM", "remaining binding [%]": 100}
{"Structure (SMILES)": "COc1cnc(Nc2cccc(S(N)(=O)=O)c2)nc1N1CCN(c2ccccc2)CC1", "effect on": "binding", "method": "competition with immobilised ligand", "concentration": "1 µM", "remaining binding [%]": 91}
{"Structure (SMILES)": "C[C@@H]1CCN(c2nccc(-c3cnn4ncccc34)n2)C1", "effect on": "binding", "concentration": "1 µM", "remaining binding [%]": 100}
{"Structure (SMILES)": "COc1ncc2cc3ccccc3nc2c1C#N", "effect on": "cell-free assay", "method": "competition with immobilised ligand", "concentration": "5 µM", "remaining binding [%]": 97}
{"Structure (SMILES)": "CC(C)(O)c1cncc(-c2nc3ccc(F)cc3n2C2CC2)c1", "effect on": "cell-free assay", "method": "competition with immobilised ligand", "concentration": "1 µM", "remaining binding [%]": 100}
{"Structure (SMILES)": "O=C(Nc1c[nH]nc1C(=O)NC1CCNCC1)c1cc(F)cc(F)c1", "effect on": "binding", "method": "competition with immobilised ligand", "concentration": "1 µM", "remaining binding [%]": 100}
{"Structure (SMILES)": "Cc1cc(NC(=O)c2cccc(S(F)(F)(F)(F)F)c2)cc(-n2ccn3nc(-c4cccnc4)cc23)c1", "effect on": "cell-free assay", "method": "competition with immobilised ligand", "concentration": "1 µM", "remaining binding [%]": 85.9}
{"Structure (SMILES)": "O=C(c1ccc(Nc2ncc(Cl)c(-c3ccc(Cl)s3)n2)cc1)N1CCC(N2CCCC2)CC1", "effect on": "binding", "method": "competition with immobilised ligand", "concentration": "1 µM", "remaining binding [%]": 0}
{"Structure (SMILES)": "CO[C@@H](C)c1c(Nc2ccc([C@H](N(C)C(=O)C3CCS(=O)(=O)CC3)C(F)(F)F)cc2)cnc2cc(Cl)nn12", "effect on": "cell-free assay", "method": "competition with immobilised ligand", "concentration": "1 µM", "remaining binding [%]": 82}
{"Structure (SMILES)": "FC(F)(F)Oc1cccc(-c2cnc3ccc(-c4ccncc4)nn23)c1", "effect on": "binding", "method": "competition with immobilised ligand", "concentration": "5 µM", "remaining binding [%]": 16}
{"Structure (SMILES)": "O=C1NC(c2ccccn2)Sc2ccccc21 (stereo not shown)", "effect on": "cell-free assay", "method": "competition with immobilised ligand", "concentration": "1 µM", "remaining binding [%]": 91}
{"Structure (SMILES)": "CN(C)c1ncc(F)c(-c2cnn3ncccc23)n1", "effect on": "binding", "concentration": "1 µM", "remaining binding [%]": 100}
